Cl transport mod: modulators of human KCC2 chloride dependent transport | 190,000 compounds, 2.2% hits | B-score of Tl+ flux slope (higher = more flux/activation; lower = inhibition) at 10 µM | Q9H2X9 | KCC2 cells, thallium flux FluoZin-2 fluorescence;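 active = thallium flux slope and its plate-corrected score both differing from the plate sample mean at a set confidence after two filtering rounds, in either direction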;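 note: slope of fluorescence scaled to starting intensity during 10 to 20 s after thallium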
Target sequence (Q9H2X9 whole entry, looked up): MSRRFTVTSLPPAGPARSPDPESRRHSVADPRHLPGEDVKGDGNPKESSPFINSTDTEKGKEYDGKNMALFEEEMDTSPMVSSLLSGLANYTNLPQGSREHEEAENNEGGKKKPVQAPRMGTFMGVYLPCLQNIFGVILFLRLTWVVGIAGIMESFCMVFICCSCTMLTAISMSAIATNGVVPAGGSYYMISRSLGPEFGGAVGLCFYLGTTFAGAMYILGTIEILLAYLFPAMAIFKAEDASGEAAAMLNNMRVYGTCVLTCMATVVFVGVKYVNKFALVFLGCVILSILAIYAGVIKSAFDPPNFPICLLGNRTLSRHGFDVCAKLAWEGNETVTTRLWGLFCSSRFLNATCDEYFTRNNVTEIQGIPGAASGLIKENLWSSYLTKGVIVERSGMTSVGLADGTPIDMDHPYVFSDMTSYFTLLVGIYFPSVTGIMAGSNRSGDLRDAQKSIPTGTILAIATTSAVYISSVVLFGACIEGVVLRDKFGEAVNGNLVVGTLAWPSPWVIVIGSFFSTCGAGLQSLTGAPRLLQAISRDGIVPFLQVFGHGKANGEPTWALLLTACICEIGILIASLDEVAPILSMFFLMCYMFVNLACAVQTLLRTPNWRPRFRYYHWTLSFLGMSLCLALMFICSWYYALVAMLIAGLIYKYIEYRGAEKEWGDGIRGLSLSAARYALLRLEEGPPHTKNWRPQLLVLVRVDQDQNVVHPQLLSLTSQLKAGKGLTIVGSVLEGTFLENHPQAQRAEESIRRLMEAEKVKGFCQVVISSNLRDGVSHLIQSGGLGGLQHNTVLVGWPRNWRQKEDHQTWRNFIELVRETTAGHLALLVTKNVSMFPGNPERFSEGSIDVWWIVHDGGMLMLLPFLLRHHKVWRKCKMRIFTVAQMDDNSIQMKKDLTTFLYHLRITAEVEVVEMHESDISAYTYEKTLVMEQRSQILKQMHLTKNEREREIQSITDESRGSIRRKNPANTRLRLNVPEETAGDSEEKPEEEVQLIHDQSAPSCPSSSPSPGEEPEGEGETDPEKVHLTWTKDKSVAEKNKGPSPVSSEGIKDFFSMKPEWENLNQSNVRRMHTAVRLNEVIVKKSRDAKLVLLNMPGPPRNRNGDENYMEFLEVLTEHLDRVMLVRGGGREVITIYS
hERG rescue: hERG (human) protection from proarrhythmic block | CHO-hERG, FluxOR thallium flux, dofetilide IC70 present | activation (rescue from dofetilide block), less the hit threshold, % at 10 µM | 310,000 compounds, 0.51% hits;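 active = activation above the mean of controls blocked by dofetilide plus 5 SD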;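 note: thallium influx through hERG after potassium depolarization seen as dye fluorescence rise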
KCNQ1 inh: inhibitors of human KCNQ1 potassium channel. CHO-K1 KCNQ1, FluxOR thallium flux fluorescence; hits give high values. B-score at 10 µM. 310,000 compounds, 1.3% hits;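 active = compounds whose thallium flux B-score, printed positive for inhibition, exceeds three library SD while starting fluorescence stays within three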;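 note: channel opened by potassium depolarization with thallium stimulus after 20 min compound exposure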
AI-2 QS mod: modulators of Vibrio harveyi AI-2 quorum sensing system | Vibrio harveyi JMH597 AI-2 luminescence/OD600 ratio, 9 h; hits give low values; strain lacks LuxN and CqsS sensors; 0 = neutral-control median | activity change, % at 7.5 µM | 300,000 compounds, 0.4% hits | AID 2094; in the data active = activity change below about -75%, passing the limit was not always enough; inconclusive = no clear call, values can overlap the other calls;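 note: luminescence divided by OD600 gain over 9 h not by final OD600 alone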
SUMO Mot1 rescue: blocks SUMOylation pathway, rescuing yeast Mot1-301 growth. 320,000 compounds, 1% hits. growth rescue, % at 18.8 µM. S. cerevisiae Mot1-301 growth rescue, ATP luminescence, 38.5C; percent above DMSO median, 100 means doubled. AID 2716;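 active = every valid replicate shows activation above 250% relative to neutral control wells; inactive = the rest, any valid replicate at or below 250%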;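 note: OY570 slx delta 5 strain wells were the positive control but not used for scaling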
KCNQ1 act: human KCNQ1 channel potentiation or activation. B-score at 10 µM. 310,000 compounds, 0.35% hits. CHO-K1 KCNQ1, thallium flux FluxOR fluorescence; hits give high values;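 active = fluorescence ratio B-score, a plate-corrected score, at least three library SD, with initial intensity B-score within 5 SD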
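assay system = KCNQ1-transfected CHO-K1 cells | medium = assay buffer with matched DMSO | probe or stimulus = depolarizing K+/Tl+ stimulus, K2SO4 and Tl2SO4 each 12.5 mM in 5x stock | dosing = single dose | incubation = dye 90 min, compound 20 min, room temperature | detection = kinetic FluxOR fluorescence, 10 s baseline plus 110 s post-stimulus | evaluation = ratio B score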
JMH597 growth: retest: inhibitors of Vibrio harveyi JMH597 growth | shares compounds with AI-2 QS mod | OD600 absorbance, 9 h; lacks LuxN and CqsS sensors | growth inhibition, % at 7.5 µM | 750 compounds, 1% hits;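 active = every replicate shows growth inhibition above 50%; inconclusive = at least half, but not all, replicates pass that cutoff; inactive = fewer than half of replicates pass it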
BB721 lum counter: retest counter-screen: lowers luminescence of constitutive-QS Vibrio harveyi BB721; shares compounds with AI-2 QS mod; 9 h; inhibition, % at 7.5 µM; 750 compounds, 95% hits; AID 2727;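 active = inhibition above about 80% in every replicate, not just on average, limit read from the data; inconclusive = at least half of replicates past the limit, but not all; inactive = fewer than half of replicates past the limit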
BB721 growth rt: retest: inhibitors of Vibrio harveyi BB721 growth | growth inhibition, % at 7.5 µM | shares compounds with AI-2 QS mod | 750 compounds, 3% hits | OD600 absorbance, 9 h;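 active = every replicate shows growth inhibition above 50%; inconclusive = at least half but not all replicates above 50% inhibition; inactive = under half of replicates above 50% inhibition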
AI-2 QS JMH597: Vibrio harveyi AI-2 signaling luminescence modulation – JMH597 strain, confirmation. shares compounds with AI-2 QS mod. Vibrio harveyi JMH597 AI-2 quorum sensing luminescence, 9 h; luxN and CqsS knockout, AI-2 only. inhibition, % at 7.5 µM. 750 compounds, 97% hits. AID 2736;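 active = every replicate shows more than 75% inhibition of signal versus neutral control wells; inconclusive = half to three quarters of replicates exceed 75% inhibition; inactive = fewer than half of replicates exceed 75% inhibition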
Numbers without * were called inactive. This is a sample that favours compounds with a hit; in the whole collection about 4.2% have one here.

What do the screens show for `C=CCn1c(NS(=O)(=O)c2ccccc2)c(S(=O)(=O)c2ccc(C)cc2)c2nc3ccccc3nc21`?
Cl transport mod: -3.32; hERG rescue: -6.2; KCNQ1 inh: inactive; AI-2 QS mod: 11.1; SUMO Mot1 rescue: -5.1; KCNQ1 act: inactive

How did Cc1ccc(S(=O)(=O)N/N=C\C=C\c2ccccc2)cc1 do in these assays?
Cl transport mod: 0.031; hERG rescue: -5.6; KCNQ1 inh: inactive; AI-2 QS mod: -98.1*; SUMO Mot1 rescue: 30.0; KCNQ1 act: inactive; JMH597 growth: 51.2; BB721 lum counter: 99.8*; BB721 growth rt: 24.7; AI-2 QS JMH597: 99.9*

How did O=S(=O)(c1cccs1)N1CCN(CC(O)COc2cccc(Br)c2)CC1 (stereo not given) do in these assays?
Cl transport mod: -0.841; hERG rescue: -16.0; KCNQ1 inh: inactive; AI-2 QS mod: -81.5*; SUMO Mot1 rescue: -21.0; KCNQ1 act: inactive; JMH597 growth: -0.6; BB721 lum counter: 87.7*; BB721 growth rt: -8.8; AI-2 QS JMH597: 92.9*

Results for CCS(=O)(=O)c1ccc2oc(Nc3cccc(OC)c3)nc2c1 ?
Cl transport mod: -0.719; hERG rescue: -21.9; KCNQ1 inh: inactive; AI-2 QS mod: inconclusive; KCNQ1 act: inactive; JMH597 growth: -11.2; BB721 lum counter: 81.6*; BB721 growth rt: -30.6; AI-2 QS JMH597: 88.2*

How did O=C(CN(Cc1ccco1)C(=O)c1ccc(F)cc1)Nc1ccccc1Br do in these assays?
SUMO Mot1 rescue: -2.5

What do the screens show for `O=C(OCC(=O)N1CCN(c2ccccc2)CC1)c1ncc(Cl)c(Cl)c1Cl`?
hERG rescue: -15.2; KCNQ1 inh: inactive; AI-2 QS mod: 22.1; SUMO Mot1 rescue: 20.9; KCNQ1 act: inactive

How did COc1cccc(OC)c1OCCCN1CCC(Cc2ccccc2)CC1 do in these assays?
hERG rescue: -10.2; KCNQ1 inh: inactive; AI-2 QS mod: 12.5; SUMO Mot1 rescue: 2.3; KCNQ1 act: inactive

Results for CCCSc1nc(C)cc(C)c1C(N)=O ?
Cl transport mod: 0.86; hERG rescue: -22.3; KCNQ1 inh: inactive; AI-2 QS mod: -7.1; SUMO Mot1 rescue: 5.0; KCNQ1 act: inactive

What do the screens show for `CN(CC(=O)Nc1ccccc1Br)C(=O)Cn1[nH]c(=O)c2ccccc2c1=O`?
SUMO Mot1 rescue: -1.4

What do the screens show for `Nc1ccc2nc(SCc3ccc([N+](=O)[O-])cc3)sc2c1`?
hERG rescue: -8.5; KCNQ1 inh: inactive; AI-2 QS mod: -13.8; SUMO Mot1 rescue: 28.1; KCNQ1 act: inactive

How did Cc1occc1C(=O)NCCCc1ccccc1 do in these assays?
Cl transport mod: 0.267; hERG rescue: -4.7; KCNQ1 inh: inactive; AI-2 QS mod: -78.3*; SUMO Mot1 rescue: 10.4; KCNQ1 act: inactive; JMH597 growth: 18.8; BB721 lum counter: 87.3*; BB721 growth rt: 11.4; AI-2 QS JMH597: 90.7*

What do the screens show for `Brc1cccc(CSc2nnc(-c3ccncc3)o2)c1`?
Cl transport mod: -0.324; hERG rescue: -10.5; KCNQ1 inh: inactive; AI-2 QS mod: -85.5*; SUMO Mot1 rescue: 12.5; KCNQ1 act: inactive; JMH597 growth: 14.6; BB721 lum counter: 94.9*; BB721 growth rt: 6.2; AI-2 QS JMH597: 95.8*

How did O=C(CNc1ccc(Br)cc1)c1ccc(O)cc1 do in these assays?
Cl transport mod: 0.354; hERG rescue: -9.0; KCNQ1 inh: inactive; AI-2 QS mod: -82.3*; SUMO Mot1 rescue: 9.5; KCNQ1 act: inactive; JMH597 growth: -12.6; BB721 lum counter: 90.1*; BB721 growth rt: -42.2; AI-2 QS JMH597: 92.5*

Results for O=C(CNC(=O)c1ccc(F)cc1)NCc1ccc(Cl)cc1 ?
hERG rescue: -3.3; KCNQ1 inh: inactive; AI-2 QS mod: 3.4; SUMO Mot1 rescue: -1.7; KCNQ1 act: inactive

What do the screens show for `CCCc1ccc(S(=O)(=O)N(C)S(=O)(=O)c2ccc(F)cc2)cc1`?
hERG rescue: -9.8; KCNQ1 inh: inactive; AI-2 QS mod: inconclusive; SUMO Mot1 rescue: 9.2; KCNQ1 act: inactive; JMH597 growth: 44.9; BB721 lum counter: 45.7; BB721 growth rt: 25.8; AI-2 QS JMH597: 99.4*

Results for CC(C)c1ccc(/C=N/NC(=O)C2CCCC2)cc1 ?
hERG rescue: -7.5; KCNQ1 inh: inactive; AI-2 QS mod: inconclusive; SUMO Mot1 rescue: 26.4; KCNQ1 act: inactive; JMH597 growth: -1.5; BB721 lum counter: 91.4*; BB721 growth rt: 3.9; AI-2 QS JMH597: 92.4*

Results for Cn1nc(-c2ccc(Cl)cc2)cc1NC(=O)Nc1ccccc1 ?
Cl transport mod: -0.191; hERG rescue: -11.0; KCNQ1 inh: inactive; AI-2 QS mod: 2.8; SUMO Mot1 rescue: 8.7; KCNQ1 act: inactive

How did CC(C)OC(=O)c1ccc(NC(=O)CSc2nc3ncccc3[nH]2)cc1 do in these assays?
hERG rescue: -15.9; KCNQ1 inh: inactive; AI-2 QS mod: -85.1*; SUMO Mot1 rescue: -0.7; KCNQ1 act: inactive; JMH597 growth: 27.3; BB721 lum counter: 96.2*; BB721 growth rt: 22.5; AI-2 QS JMH597: 97.5*

Results for CC12CCC(=O)N1C(C(=O)Nc1ccc(SC(F)F)cc1)CS2 (stereo not given) ?
hERG rescue: -5.0; KCNQ1 inh: inactive; AI-2 QS mod: -94.1*; SUMO Mot1 rescue: 1.0; KCNQ1 act: inactive; JMH597 growth: 23.7; BB721 lum counter: 95.4*; BB721 growth rt: 16.6; AI-2 QS JMH597: 95.8*

How did CCCCSc1nnc(-c2ccccc2NC(C)=O)c(=O)[nH]1 do in these assays?
Cl transport mod: 0.387; hERG rescue: -9.6; KCNQ1 inh: inactive; AI-2 QS mod: 4.6; SUMO Mot1 rescue: -6.4; KCNQ1 act: inactive
